Laboratory results published in ChEMBL document CHEMBL1138243, “Design of mechanism-based inhibitors of transthyretin amyloidosis: studies with biphenyl ethers and new structural templates” (J Med Chem, 2007).
Active and inactive are the calls of the source. The calls are words filed in the database; no cut-off is given here.

Key:
[1] = target: T1, Transthyretin (Homo sapiens, UniProt P02766); test: Inhibition of transthyretin fibril formation at pH 4.4 at 50 uM; type: functional; design: scale not given: the % may be the effect or the level left
[2] = Cytotoxicity against TTR-induced […] cells assessed as viability at 50 uM after 72 hrs; type: functional; conditions: Mus musculus, N2a, read-out: Activity
[3] = target: T1, Transthyretin; test: Stabilization of urea-induced transthyretin dissociation at 5.4 uM at pH 7.2 after […] relative to control
[4] = test system: Neuro2a; test: Cytotoxicity against […] cells at 50 uM; type: functional, cell-based; conditions: Mus musculus
[5] = target: T1, Transthyretin; test: Inhibition of transthyretin fibril formation assessed as turbidity at 21.6 uM at pH 4.4 after 3 hrs; type: functional
In short: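 Kinetics run with 7.2 µM TTR plus 21.6 µM inhibitor at pH 4.4, 37 °C. Turbidity at 340 nm was followed for 3 h. Initial fibrillization rate came from the linear slope of A340 versus time. Three experiments in triplicate.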

[6] = target: T1, Transthyretin; test: Inhibition of transthyretin amyloidosis assessed as fibril formation at 21.6 uM at pH 4.4 relative to control; type: functional; design: scale not given: the % may be the effect or the level left
In short: (§1)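 WT TTR tetramer (7.2 µM) in pH 7 phosphate/KCl/EDTA was preincubated 1 h at 25 °C with inhibitor (7.2 or 21.6 µM; 1:1 or 1:3) in 1% DMSO. It was then diluted with pH 4.4 acetate/KCl/EDTA buffer and held stagnant 72 h at 37 °C. Turbidity was read at 340 nm as % fibril formation versus untreated (100%). Mean of five experiments.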

[7] = target: T1, Transthyretin; test: Inhibition of transthyretin amyloidosis assessed as fibril formation at 7.2 uM at pH 4.4 relative to control; type: functional; design: scale not given: the % may be the effect or the level left; in short: as §1
[8] = target: T1, Transthyretin; test: Inhibition of fibril elongation of preformed transthyretin at […] after 72 hrs by turbidity assay; type: functional
[9] = target: T1, Transthyretin; test: Stabilization of urea-induced transthyretin dissociation at 5.4 uM at pH 7.2 after 1 hr relative to control
[10] = target: T1, Transthyretin; test: Inhibition of transthyretin fibril formation at pH 4.4; type: functional
[11] = target: T1, Transthyretin; test: Binding affinity to transthyretin at pH 4.4
In short: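 Kd at pH 4.4 measured by fluorescence titration of TTR. Data were fitted to the Adair equation for two binding sites, giving Kd1 and Kd2. Experiments were run in triplicate.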

[12] = target: T1, Transthyretin; test: Inhibition of transthyretin fibril formation at pH 4.4 at 100 uM; type: functional
In short: (§2)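 Library screen of acid-mediated TTR fibril formation at pH 4.4 with inhibitor at 100 µM. TTR was at 7.2 µM.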

[13] = target: T1, Transthyretin; test: Inhibition of transthyretin amyloidosis assessed as fibril formation pH 4.4 at 100 uM; type: functional; in short: as §2

Structure (SMILES) | Activity [1] | inhibition [5] | Activity [6] | Activity [7] | inhibition [12] | percent fibril formation relative to control [13] | other results
COc1cc(COC(C)=O)ccc1Oc1ccc([N+](=O)[O-])cc1[N+](=O)[O-] | 69% | – | – | – | – | – | –
Oc1cc(CCl)ccc1Oc1ccc(Cl)cc1Cl | 0% | > 80% | 0% | 5% | – | – | viability at 50 µM [2]: 86%; Activity [3]: < 5%; Activity [4]: Not toxic
O=Cc1ccc(Oc2ccc([N+](=O)[O-])cc2[N+](=O)[O-])c(O)c1 | 40.5% | – | – | – | – | – | –
O=C(O)c1ccc(Oc2ccc(Cl)cc2Cl)c(O)c1 | 0% | > 80% | 13.3% | 29% | – | – | viability at 50 µM [2]: 86%; Activity [8]: Active; Activity [4]: Not toxic; Activity [9]: 21%
COc1cc(C(=O)O)ccc1Oc1ccccc1 | 40% | – | – | – | – | – | IC50 [10]: 41 µM
COc1cc(CO)ccc1Oc1ccc([N+](=O)[O-])cc1 | 89.5% | – | – | – | – | – | –
O=C(O)c1ccc(Oc2ccc([N+](=O)[O-])cc2[N+](=O)[O-])c(O)c1 | 75% | – | – | – | – | – | –
O=Cc1ccc(Oc2ccccc2)c(O)c1 | 112% | – | – | – | – | – | –
OCc1ccc(Oc2ccc(Cl)cc2Cl)c(O)c1 | 11.5% | > 80% | 2.6% | 12% | – | – | viability at 50 µM [2]: 86%; Activity [3]: < 5%; Activity [8]: Active; Activity [4]: Not toxic
COc1cc(C=O)ccc1Oc1ccccc1 | 0% | > 80% | 0% | 12% | – | – | viability at 50 µM [2]: 86%; Activity [3]: < 5%; Activity [8]: Active; Activity [4]: Not toxic
COc1cc(C(=O)O)ccc1Oc1ccc([N+](=O)[O-])cc1[N+](=O)[O-] | 48% | – | – | – | – | – | –
COc1cc(CO)ccc1Oc1ccccc1 | 61.2% | – | – | – | – | – | –
COc1cc(CO)ccc1Oc1ccc([N+](=O)[O-])cc1[N+](=O)[O-] | 28% | – | – | – | – | – | –
COc1cc(C=O)ccc1Oc1ccc([N+](=O)[O-])cc1[N+](=O)[O-] | 66% | – | – | – | – | – | –
COc1cc(CCl)ccc1Oc1ccccc1 | 0% | > 80% | 0% | 25% | – | – | viability at 50 µM [2]: 86%; Activity [3]: < 5%; Activity [8]: Active; Activity [4]: Not toxic; Kd [11]: Active
Oc1cc(Cl)ccc1Oc1ccc(Cl)cc1Cl | 41% | 62% | 66% | 75% | – | – | Activity [9]: 47%
COc1cc(CCl)ccc1Oc1ccc([N+](=O)[O-])cc1[N+](=O)[O-] | 79% | – | – | – | – | – | –
COc1cc(CCl)ccc1Oc1ccc(Cl)cc1Cl | 0% | > 80% | 0% | 26% | – | – | viability at 50 µM [2]: 86%; Activity [3]: < 5%; Activity [8]: Active; Activity [4]: Not toxic
O=C(Nc1nnc[nH]1)c1c(Cl)ccc(Cl)c1Cl | – | > 80% | 3.6% | 11% | 88.5% | 11.5% | viability at 50 µM [2]: 86%; Activity [3]: < 5%; Activity [8]: Active; Activity [4]: Not toxic

Structure (SMILES) | Activity [1] | inhibition [5] | Activity [6] | Activity [7] | inhibition [12] | percent fibril formation relative to control [13] | other results
O=Cc1ccc(Oc2ccc(Cl)cc2Cl)c(O)c1 | 0% | > 80% | 0% | 0% | – | – | viability at 50 µM [2]: 86%; Activity [3]: < 5%; Activity [8]: Active; Activity [4]: Not toxic
O=C(O)c1ccc(Oc2ccccc2)c(O)c1 | 5% | > 80% | 5% | 32% | – | – | viability at 50 µM [2]: 86%; Activity [3]: < 5%; Activity [8]: Active; IC50 [10]: 3.18 µM; Activity [4]: Not toxic; Kd ([11]; read-out: Kd): 27 nM
COc1cc(C(=O)O)ccc1Oc1ccc(Cl)cc1Cl | 0% | > 80% | 0% | 10% | – | – | viability at 50 µM [2]: 86%; Activity [3]: < 5%; Activity [8]: Active; Activity [4]: Not toxic
N[C@H](Cc1cc(I)c(Oc2cc(I)c(O)c(I)c2)c(I)c1)C(=O)O | – | 75% | 7% | 48% | – | – | Activity [9]: 27%
Nc1nc(Cl)cc(Oc2ccccc2F)n1 | – | – | – | – | 47.6% | 52.4% | –
Nc1nc(F)cc(Oc2ccccc2F)n1 | – | – | – | – | 45.6% | 54.4% | –
O=c1c2ccccc2nc2sc(Nc3ccc(F)cc3F)nn12 | – | – | – | – | 102% | -2.03% | –
CCCCN(CC)Cc1c(C)nc2ccc(Cl)cc2c1O | – | – | – | – | 20.3% | 79.7% | –
O=C(O)C1CSC(c2ccc([N+](=O)[O-])cc2)N1 (stereo unspecified) | – | – | – | – | 0% | 119% | –
Cc1nc2c(ccc3ccccc32)c(O)c1CN(C)Cc1ccccc1 | – | – | – | – | 0% | 105% | –
Cc1ccc(/C=c2/sc3nc4ccccc4n3c2=O)cc1 | – | – | – | – | 0% | 125% | –
O=C(NC(c1cccc([N+](=O)[O-])c1)c1cc(Cl)c2cccnc2c1O)c1cccnc1 (stereo unspecified) | – | – | – | – | 27.2% | 72.8% | –
CCc1ccccc1NC(=S)N(CCN(C)C)Cc1cccs1 | – | – | – | – | 0% | 108% | –
CCN(CC)CCCN(Cc1ccco1)C(=S)Nc1ccc(OC)cc1 | – | – | – | – | 0% | 107% | –
COc1ccccc1NC(=S)N(CCCN1CCCCCC1)Cc1cccs1 | – | – | – | – | 0% | 104% | –
Cc1nnc2c(Oc3ccc(Cl)cc3)nc3cc(Cl)ccc3n12 | – | – | – | – | 0% | 114% | –
Oc1ccccc1-c1nnc(S)o1 | – | > 80% | 0% | 21% | 86.2% | 13.8% | viability at 50 µM [2]: 86%; Activity [3]: < 5%; Activity [8]: Active; Activity [4]: Not toxic
COc1cccc(C(=O)NC(c2ccccc2)c2cc(Cl)c3cccnc3c2O)c1 (stereo unspecified) | – | – | – | – | 65.3% | 34.7% | –
Cc1ccsc1/C=c1\sc2nc(-c3cccs3)nn2c1=O | – | – | – | – | 22.3% | 77.8% | –
